An excerpt weighted towards active compounds, which were near 2.4% of everything screened.
Hck-Nef inh: blocks Nef-activated human Hck kinase. AID 463187. 220,000 tested, 0.68% active. inhibition, % at 20 µM. P08631. Recombinant Hck-YEEI plus Nef, Z-Lyte FRET kinase assay;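 active = Hck-Nef kinase inhibition above about 50%, limit read from the data; inactive = inhibition below that limit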;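 note: 0% = DMSO with Hck plus Nef and 100% = Hck alone without Nef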
Autophagy mod: autophagy modulation, high-content screen. 190,000 tested, 0.98% active. calls only at 10 µM (by protocol). MEF GFP-LC3 puncta imaging; test concentration mostly 10 µM. AID 463193;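 active = percentage of spot-positive cells more than 3 SD above its plate mean, without a fluorescence outlier flag or 80% toxicity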;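 note: spot-positive cell cutoff set from DMSO-treated cells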
TNF necrop inh: inhibitors of TNF-alpha induced necroptosis in Jurkat FADD-/- cells; activation (protection from cell death), % at 10 µM; Jurkat FADD-/- TNF necroptosis rescue, ATP luminescence, 24 h; 0 = TNF only, 100 = no-TNF cells; 220,000 tested, 0.068% active; AID 463075;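 active = activation, meaning protection from cell death, of at least 50% relative to plate controls; inactive = activation below 50%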;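 note: necroptosis triggered by 40 ng/mL TNF-alpha added together with compound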
Dynein transport: blocks dynein driven cargo transport along microtubules; 220,000 tested, 0.47% active; z-score, hits read low; 3617.4 mouse cells, GR-EGFP nuclear translocation imaging; test concentration mostly 20 µM; stimulated with dexamethasone, 1 µM; stronger effect = lower value;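 active = plate z-score of nuclear minus cytoplasmic receptor signal below a set negative limit, without overly bright fluorescence or cell loss, cut at about -3.5 in these data, passing the limit was not always enough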;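 note: z-score of nuclear minus cytoplasmic ring GR-EGFP intensity difference per well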
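Also added – dexamethasone, 1.0 µM final · Buffer or medium – tet-free, stripped-serum medium · Schedule – induction 48 h, compound 1 h, agonist 30 min · Detection – formaldehyde fixation, Hoechst nuclear stain, 10x automated fluorescence imaging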
L929 necroptosis: L929 zVAD cell death inhibition | L929 zVAD necroptosis rescue, ATP luminescence, 24 h; with zVAD 60 µM | 220,000 tested, 0.38% active | AID 1377 | viability rescue, % at 10 µM;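 active = activation, scaled between plate controls, above about 75%, limit read from the data; inactive = activation under that limit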;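 note: 0% = zVAD with DMSO and 100% = DMSO alone without zVAD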
MDM2 E3 inh: inhibitors of human Mdm2 E3 ubiquitin ligase; Q00987; cell-based MDM2 ubiquitination luciferase reporter, 2 h; 0 = plate control, 100 = twice control, blank-subtracted; signal enhancement, % at 5 µM; 210,000 tested, 0.11% active;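 active = signal enhancement of 30% or more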;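 note: luminescence tracks abundance of the self-degrading MDM2-luciferase fusion protein; higher signal means inhibition of MDM2 E3 ligase activity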
Target sequence (Q00987 whole entry, looked up, the tested form may be a part): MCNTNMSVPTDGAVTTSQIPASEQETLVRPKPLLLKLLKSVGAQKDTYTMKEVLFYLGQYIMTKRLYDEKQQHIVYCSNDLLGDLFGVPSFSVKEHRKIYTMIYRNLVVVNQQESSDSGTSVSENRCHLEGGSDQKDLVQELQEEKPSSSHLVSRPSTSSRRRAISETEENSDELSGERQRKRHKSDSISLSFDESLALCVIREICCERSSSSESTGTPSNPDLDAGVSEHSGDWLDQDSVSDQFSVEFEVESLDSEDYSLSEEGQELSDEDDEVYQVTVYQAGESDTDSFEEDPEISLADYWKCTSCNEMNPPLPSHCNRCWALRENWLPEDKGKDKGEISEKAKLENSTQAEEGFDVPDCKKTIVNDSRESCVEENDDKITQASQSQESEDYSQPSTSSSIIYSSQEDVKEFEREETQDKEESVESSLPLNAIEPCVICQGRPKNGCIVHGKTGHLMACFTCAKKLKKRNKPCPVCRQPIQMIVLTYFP
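test system = mammalian cells stably expressing self-ubiquitinating, self-degrading MDM2 E3–luciferase fusion | quantity = 2000 cells/well | incubation = cell settling 4 h, compound treatment 2 h, both 37 °C | signal = luminescence with SteadyLite reagent, 15 min at room temperature | evaluation = % enhancement relative to plate controls after blank subtraction | benchmarks = plate controls and plate blanks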
zVAD death conf: confirmed blocker of zVAD induced death in L929 cells; AID 463117; L929 zVAD-induced necroptosis rescue, ATP luminescence, 24 h; activation (protection from necroptosis), % at 10 µM; 760 tested, 16% active; shares compounds with L929 necroptosis;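 active = mean protection from necroptosis of at least 50% over duplicate tests; inactive = mean protection below 50%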;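 note: 0% = cells with zVAD alone and 100% = vehicle cells without zVAD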
Dynein inh conf: dynein cargo transport inhibition, confirmation; shares compounds with Dynein transport; 3617.4 GR-EGFP nuclear translocation imaging, dexamethasone-induced; calls only at 20 µM; 1,000 tested, 69% active; AID 463116;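 active = inhibition of receptor movement into the nucleus at or above a set limit in both runs, with normal cell brightness and cell count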;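 note: dexamethasone at 1 µM final in well for 30 min; nuclear minus cytoplasmic GR-EGFP mean intensity difference in channel 2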
Active calls of the source: *; i = inactive; nt = no result given; + = active, no number.

SMILES	Hck-Nef inh	Autophagy mod	TNF necrop inh	Dynein transport	L929 necroptosis	MDM2 E3 inh	zVAD death conf	others
O=[N+]([O-])c1ncn(Cc2ccccc2Cl)n1	-2.8	i	83.2*	-0.328	87.9*	12.8	19.6
Cc1oc(-c2cccs2)nc1CN1CCC(CO)(CCOc2ccccc2)CC1	32.0	i	4.2	-0.808	-1.2	-6.7	nt
CC1=NN(c2ccccc2)C(=O)/C1=C\c1cc(C)n(-c2ccccc2)c1C	-1.2	i	2.8	0.327	87.8*	-5.8	2.3
CCOC(=O)c1nc2sc3c(c2c(=O)[nH]1)CCCC3	0.5	i	-0.4	-0.112	0.0	-12.0	nt
CC(C)(C)c1ccc(NC(=O)Nc2ccc(OCC(=O)N3CCOCC3)cc2)cc1	0.1	i	1.5	-0.675	80.2*	-36.7	40.4
Cc1nc2nc(SCC(=O)c3ccc([N+](=O)[O-])cc3)[nH]c2cc1Br	0.7	i	-0.2	0.302	89.5*	-9.9	0.9
Cc1ccc(NC(=O)n2ccc(-c3ccc(-n4ccnc4)cc3)n2)cc1	31.0	i	14.2	-0.926	82.1*	22.6	49.8
O=[N+]([O-])c1ncn(Cc2c(Cl)cccc2Cl)n1	1.6	i	96.2*	-0.787	94.1*	-18.8	3.5
CCN1CCN(Cc2ccc(NC(=O)c3cc(NC(=O)c4cnn(-c5ccccc5)c4N)cc(OC)c3)cc2C(F)(F)F)CC1	28.5	nt	-26.4	-0.034	80.0*	20.6	80.8*
CC(C)c1ccc(C(=O)NC(=S)Nc2ccc3[nH]c(=O)[nH]c3c2)cc1	20.5	nt	-6.3	0.644	80.7*	5.9	27.9
CCN(CC)S(=O)(=O)c1ccc(/C=C/C(=O)Nc2cccc(F)c2)cc1	2.4	i	1.6	-0.281	24.0	4.3	nt
C/C(=N\OCC(=O)Nc1ccc2c(c1)OCCO2)c1ccc2c(c1)OCCO2	-1.5	i	0.7	0.19	85.5*	-17.5	4.2
CC(=O)Nc1ccc(-c2csc(Nc3ncccn3)n2)cc1	21.9	i	4.1	-0.719	79.8*	-9.8	0.9
O=C(CSc1ncnc2sc3c(c12)CCCC3)c1ccco1	1.3	i	-5.0	-0.206	0.8	-15.6	nt
Cc1ccc2n(n1)c(=O)c(Cc1ccccc1)c([O-])[n+]2-c1ccccc1	-0.1	i	-1.0	0.733	-0.3	-4.0	nt
Cn1nc(C(=O)NCCOc2ccccc2)c2ccccc2c1=O	5.2	i	0.1	-0.443	-0.4	-3.9	nt
O=C(Nc1ccc(NC(=S)NC(=O)C(c2ccccc2)c2ccccc2)cc1)c1ccccc1	1.0	i	-8.8	-1.12	77.8*	nt	37.9
O=C(/C=C/c1cccs1)Nc1nccs1	10.9	i	11.4	-1.64	79.3*	-20.1	1.0
CCn1cc(C(=O)NC(C)C23CC4CC(CC(C4)C2)C3)cn1 (configuration not stated)	2.1	i	1.0	-0.524	1.9	-9.9	nt
O=C(NCCN1CCCC1)c1ccc2c(=O)n(CCc3ccccc3)c(=O)[nH]c2c1	0.0	i	-1.7	0.0734	91.0*	-34.2	6.3
Cc1cc(C(=O)COc2cccc(-n3cnnn3)c2)c(C)n1-c1ccccc1	1.7	i	-6.8	0.438	81.0*	-15.6	35.7
O=C(N/N=C/c1ccccc1)c1n[nH]c2c1CCCC2	8.3	i	-0.3	-0.578	82.6*	-42.6	10.3
O=C1CC(NC23CC4CC(CC(C4)C2)C3)C(=O)N1c1ccc2c(c1)OCO2 (configuration not stated)	-0.1	i	-0.1	-0.22	-0.1	-12.3	nt
Cc1ccc(C(=O)Oc2ccc(/C=N/NC(N)=O)cc2)cc1	24.7	i	0.3	0.125	1.4	1.4	nt
O=C(NC(=S)Nc1cccc(NC(=O)c2ccc(Cl)cc2Cl)c1)c1cccs1	4.8	i	-0.7	1.96	77.3*	4.3	34.5
SMILES	Hck-Nef inh	Autophagy mod	TNF necrop inh	Dynein transport	L929 necroptosis	MDM2 E3 inh	zVAD death conf	others
O=C(/C(=C/c1ccc(Cl)cc1)c1nc2ccccc2[nH]1)c1ccccc1	0.7	i	-19.4	-4.73*	107.4*	-1.0	38.6	Dynein inh conf=+
COc1ccc(/C=c2\s/c(=C/C(=O)c3ccc(C)cc3)[nH]c2=O)cc1OC	-2.6	i	3.8	-6.6	2.9	-9.8	nt	Dynein inh conf=i
CCOc1ccc(/C=N/Nc2ccccn2)cc1	26.0	i	12.3	-0.877	77.6*	-39.5	3.9
Cc1ccc(/C=C/C(=O)Nc2nccs2)o1	3.3	i	16.3	1.3	78.9*	-8.2	5.6
O=C(COC(=O)/C=C/c1ccc(Cl)cc1)NCCc1ccccc1	5.0	i	2.6	-0.192	0.6	-10.4	nt
O=[N+]([O-])/C(C=Nc1ccccc1O)=C\Nc1ccccc1O	-1.5	nt	0.5	-0.974	87.5*	-3.0	30.7
CCOC(=O)c1ccc2[nH]c3c(c2c1)CCCC3C(=O)OCC (configuration not stated)	-0.3	i	2.8	0.275	75.3*	-11.6	29.3
O=C(/C=C/c1ccc2ccccc2n1)N1CCN(S(=O)(=O)c2ccc(F)cc2)CC1	10.2	nt	4.6	-1.09	27.6	nt	nt
Cc1ccc(/C=[N+](/C)[O-])cc1	24.4	i	0.3	1.75	-0.9	-0.2	nt
O=C(COC(=O)c1cnc(Cl)c(Cl)c1)Nc1ccc(S(=O)(=O)N2CCCC2)cc1	3.0	i	1.5	-0.853	-0.4	2.3	nt
O=C(COC(=O)Cc1ccccc1[N+](=O)[O-])NCc1ccc(F)cc1	0.0	i	0.7	-0.812	0.0	-13.2	nt
O=C(NC(=O)c1ccccc1)OCCN1C(=O)c2ccccc2C1=O	17.8	i	-0.8	-0.573	1.4	-6.8	nt
O=C(Nc1nccs1)c1ccc(S(=O)(=O)NCc2cccs2)cc1	5.1	i	22.2	-0.314	100.0*	-9.2	85.1*
CC1=CC(=O)N(c2ccn(C)n2)C1=O	-3.9	nt	-3.6	-2.54	0.6	-11.3	nt
O=C(O)c1cc(-c2ccco2)nn1-c1ccc(Cl)cc1	35.5	i	0.2	0.28	1.3	14.7	nt
CCCCN=CC1=C(O)C(C(=O)OC)C(C)(C)CC1=O (configuration not stated)	1.9	i	-0.4	-0.9	0.7	-16.9	nt
Cc1ccc(S(=O)(=O)NC(=O)Nn2c(C)nnc2C)cc1	0.9	i	-0.4	-0.675	0.1	2.1	nt
CCOC(=O)c1c(NC(=O)c2c(Br)cnn2C)c(C#N)nn1-c1ccccc1	-0.7	i	-0.9	-0.138	-0.1	-5.5	nt
O=C(NCC(c1cccnc1)N1CCN(c2ccccc2F)CC1)c1cccc(Cl)c1 (configuration not stated)	-1.8	i	-1.4	3.35	0.0	-5.0	nt
